Assay results taken from the M2OR odorant receptor database.

Tests used:
Details in all cases: stereoisomer not certain
OR6C76 (Homo sapiens) = OR6C76 (Homo sapiens) (UniProt A6NM76)
In short: (§1)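 Assay methods differ from source to source, frequently being transient luciferase assays in mammalian cell lines. For each receptor–molecule pair, the label responsive (active) applies when the original authors judged the measured signal statistically different from baseline, and non-responsive (inactive) applies otherwise.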

OR6F1 (Homo sapiens) = OR6F1 (Homo sapiens) (UniProt Q8NGZ6)
In short: as §1

OR6J1 (Homo sapiens) [1] = molecular target: OR6J1 (Homo sapiens) (UniProt Q8NGC5)
In short: as §1
Target sequence in this assay (Q8NGC5 whole entry): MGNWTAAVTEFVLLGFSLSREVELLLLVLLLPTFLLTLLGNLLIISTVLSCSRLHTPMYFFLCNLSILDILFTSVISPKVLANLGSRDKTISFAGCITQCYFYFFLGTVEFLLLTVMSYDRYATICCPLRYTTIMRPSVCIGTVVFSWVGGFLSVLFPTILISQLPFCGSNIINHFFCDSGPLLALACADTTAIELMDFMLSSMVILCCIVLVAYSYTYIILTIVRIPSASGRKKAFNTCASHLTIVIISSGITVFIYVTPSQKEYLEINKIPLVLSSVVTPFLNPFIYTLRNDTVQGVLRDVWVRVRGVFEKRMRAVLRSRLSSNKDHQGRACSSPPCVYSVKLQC

OR6K2 (Homo sapiens) = OR6K2 (Homo sapiens) (UniProt Q8NGY2)
In short: as §1

OR6K3 = tested on: OR6K3
In short: as §1

OR6K6 (Homo sapiens) = OR6K6 (Homo sapiens) (UniProt Q8NGW6)
In short: as §1

OR6M1 (Homo sapiens) = OR6M1 (Homo sapiens) (UniProt Q8NGM8)
In short: as §1

OR6M1 R224C = tested on: OR6M1 R224C
In short: as §1

OR6J1 (Homo sapiens) [2] = molecular target: OR6J1 (Homo sapiens) (UniProt Q8NGC5); remark: listed apart in the source
In short: as §1
Target sequence in this assay (Q8NGC5 whole entry S250P): as the sequence (Q8NGC5 whole entry) above, with S250P counted along it

OR6K3 (Homo sapiens) = OR6K3 (Homo sapiens) (UniProt Q8NGY3)
In short: as §1

Measured: odorant receptor agonist call

OR6K2 (Homo sapiens), sequence (Q8NGY2 whole entry): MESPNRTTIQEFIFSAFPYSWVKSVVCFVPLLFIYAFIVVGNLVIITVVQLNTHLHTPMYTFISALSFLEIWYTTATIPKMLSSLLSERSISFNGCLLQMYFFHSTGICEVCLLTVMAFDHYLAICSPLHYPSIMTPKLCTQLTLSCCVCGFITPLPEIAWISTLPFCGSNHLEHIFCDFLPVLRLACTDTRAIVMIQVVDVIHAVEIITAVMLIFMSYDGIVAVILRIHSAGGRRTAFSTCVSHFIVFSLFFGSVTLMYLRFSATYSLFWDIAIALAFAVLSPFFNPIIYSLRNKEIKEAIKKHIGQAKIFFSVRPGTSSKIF
OR6K6 (Homo sapiens), sequence (Q8NGW6 whole entry): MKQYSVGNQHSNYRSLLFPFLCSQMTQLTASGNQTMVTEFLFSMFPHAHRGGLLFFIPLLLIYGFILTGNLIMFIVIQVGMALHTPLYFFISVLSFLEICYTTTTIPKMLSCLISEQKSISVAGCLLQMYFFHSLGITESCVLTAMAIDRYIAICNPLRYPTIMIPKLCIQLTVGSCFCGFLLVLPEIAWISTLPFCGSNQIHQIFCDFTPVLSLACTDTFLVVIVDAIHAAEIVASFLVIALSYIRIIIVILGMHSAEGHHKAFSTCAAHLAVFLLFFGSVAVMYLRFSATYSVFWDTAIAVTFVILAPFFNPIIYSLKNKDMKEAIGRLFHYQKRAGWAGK
OR6C76 (Homo sapiens), sequence (A6NM76 whole entry): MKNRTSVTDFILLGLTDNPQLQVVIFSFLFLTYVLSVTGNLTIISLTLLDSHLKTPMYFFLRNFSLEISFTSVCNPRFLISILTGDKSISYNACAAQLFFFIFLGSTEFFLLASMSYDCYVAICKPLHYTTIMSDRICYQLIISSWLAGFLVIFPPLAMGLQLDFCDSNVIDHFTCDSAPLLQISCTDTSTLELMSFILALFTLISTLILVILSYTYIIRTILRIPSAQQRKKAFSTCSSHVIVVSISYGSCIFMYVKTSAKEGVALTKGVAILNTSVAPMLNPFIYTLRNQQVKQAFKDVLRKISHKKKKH
OR6M1 (Homo sapiens), sequence (Q8NGM8 whole entry): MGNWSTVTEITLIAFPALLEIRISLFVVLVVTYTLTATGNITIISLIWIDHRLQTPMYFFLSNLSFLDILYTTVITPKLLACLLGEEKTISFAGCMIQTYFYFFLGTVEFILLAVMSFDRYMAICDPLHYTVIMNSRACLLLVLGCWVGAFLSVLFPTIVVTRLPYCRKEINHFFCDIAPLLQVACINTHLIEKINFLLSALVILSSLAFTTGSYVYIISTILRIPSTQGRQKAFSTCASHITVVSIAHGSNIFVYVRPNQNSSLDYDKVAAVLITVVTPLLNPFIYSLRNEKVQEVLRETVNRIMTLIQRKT
OR6F1 (Homo sapiens), sequence (Q8NGZ6 whole entry): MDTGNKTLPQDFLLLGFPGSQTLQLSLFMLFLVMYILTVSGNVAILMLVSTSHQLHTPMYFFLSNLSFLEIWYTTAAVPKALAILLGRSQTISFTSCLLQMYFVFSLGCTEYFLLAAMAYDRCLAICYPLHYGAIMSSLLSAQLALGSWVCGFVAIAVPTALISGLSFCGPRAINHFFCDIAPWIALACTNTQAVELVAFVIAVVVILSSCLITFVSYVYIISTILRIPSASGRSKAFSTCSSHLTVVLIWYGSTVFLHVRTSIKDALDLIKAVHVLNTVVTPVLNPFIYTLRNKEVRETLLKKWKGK
OR6K3, sequence (as listed by the source): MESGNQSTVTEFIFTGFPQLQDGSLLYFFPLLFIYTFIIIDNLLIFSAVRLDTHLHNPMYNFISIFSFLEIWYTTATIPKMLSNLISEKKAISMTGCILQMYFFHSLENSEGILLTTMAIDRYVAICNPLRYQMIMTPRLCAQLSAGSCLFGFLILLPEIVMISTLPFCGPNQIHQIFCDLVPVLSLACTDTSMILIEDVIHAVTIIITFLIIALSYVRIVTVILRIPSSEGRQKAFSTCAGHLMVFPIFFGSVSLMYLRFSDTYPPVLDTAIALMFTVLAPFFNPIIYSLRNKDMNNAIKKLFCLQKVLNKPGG
OR6K3 (Homo sapiens), sequence (Q8NGY3 whole entry): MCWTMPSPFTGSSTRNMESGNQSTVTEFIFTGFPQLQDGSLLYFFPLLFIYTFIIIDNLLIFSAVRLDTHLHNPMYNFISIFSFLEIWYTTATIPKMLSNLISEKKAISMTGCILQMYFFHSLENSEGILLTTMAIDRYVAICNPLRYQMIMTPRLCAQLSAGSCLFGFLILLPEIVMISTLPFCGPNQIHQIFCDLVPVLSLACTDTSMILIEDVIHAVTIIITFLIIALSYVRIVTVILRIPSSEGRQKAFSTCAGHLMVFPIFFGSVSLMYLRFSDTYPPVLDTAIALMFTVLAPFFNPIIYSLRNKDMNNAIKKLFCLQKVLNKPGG
OR6M1 R224C, sequence (as listed by the source, stated change not applied): as the sequence (Q8NGM8 whole entry) above, with R224C counted along it

C=CCOC(=O)Cc1ccccc1
not listed: OR6J1 (Homo sapiens) [2] | OR6K3 (Homo sapiens)
inactive: all other assays above

Cc1c([N+](=O)[O-])c(C)c([N+](=O)[O-])c(C(C)(C)C)c1[N+](=O)[O-]
not listed: OR6J1 (Homo sapiens) [1] | OR6K3 | OR6M1 R224C
inactive: all other assays above
